# What was measured:
# [1] = Antitubercular activity against Mycobacterium bovis BCG ATCC 35743 active stage measured on day 8 by nitrate reductase based two-fold dilution assay; assay type: functional, Mycobacterium bovis BCG str. ATCC 35743; conditions: Mycobacterium tuberculosis variant bovis BCG, ATCC 35743, 192 h
# Staphylococcus aureus [2] = test: Growth inhibition of Staphylococcus aureus at 3 ug/ml; assay type: functional; conditions: read-out: GI
# Procedure, shortened: (§1)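 Screened against Gram-negative E. coli and P. aeruginosa and Gram-positive S. aureus and B. subtilis. Compound was tested at 3 µg/ml, and the read-out is percent growth inhibition.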
# [3] = Antitubercular activity against Mycobacterium tuberculosis H37Ra ATCC 25177 active stage measured on day 8 by XTT reduction menadione based two-fold dilution assay; assay type: functional; conditions: ATCC 25177, 192 h
# Procedure, shortened: (§2)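 M. tuberculosis H37Ra ATCC 25177 was exposed to 0.7–100 μg/mL in two-fold steps (0.7, 1.5, 3.1 … 100). Active stage was read after 8 days and dormant stage after 12 days of incubation. Inhibition was read by XTT reduction menadione assay (XRMA), absorbance 470 nm. MIC90 is the concentration giving ≥90% inhibition (µg/mL).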
# Pseudomonas aeruginosa [4] = test: Growth inhibition of Pseudomonas aeruginosa at 30 ug/ml; assay type: functional; conditions: read-out: GI
# [5] = Selectivity index, ratio of GI50 for human HCT116 cells to MIC90 for Mycobacterium bovis BCG ATCC 35743 dormant stage; assay type: toxicity, cell-based, HCT-116; conditions: read-out: Selectivity Index
# Procedure, shortened: (§3)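 Cytotoxicity was measured on human MCF-7, HCT116 and THP-1 cells by MTT assay, with paclitaxel as reference. The selectivity index is GI50 for the given cell line divided by MIC90 for the given mycobacterial strain and stage.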
# Escherichia coli [6] = test: Growth inhibition of Escherichia coli at 3 ug/ml; assay type: functional; conditions: read-out: GI; procedure, shortened: as §1
# [7] = Antitubercular activity against Mycobacterium tuberculosis H37Ra ATCC 25177 dormant stage measured on day 12 by XTT reduction menadione based two-fold dilution assay; assay type: functional; conditions: ATCC 25177, 288 h; procedure, shortened: as §2
# [8] = Cytotoxicity against human HCT116 cells by MTT assay; assay type: toxicity, cell-based, HCT-116; conditions: for GI50: HCT116 cells; for GI90: hct-116
# [9] = Selectivity index, ratio of GI50 for human HCT116 cells to MIC90 for Mycobacterium bovis BCG ATCC 35743 active stage; assay type: toxicity, cell-based, HCT-116; conditions: read-out: Selectivity Index
# Procedure, shortened: (§4)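 Cytotoxicity was measured on human MCF-7, HCT116 and THP-1 cells by MTT assay, with paclitaxel as reference. GI50 is the concentration inhibiting 50% of cell growth. The selectivity index is GI50 for the given cell line divided by MIC90 for the given mycobacterial strain and stage.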
# [10] = Selectivity index, ratio of GI50 for human THP1 cells to MIC90 for Mycobacterium tuberculosis H37Ra ATCC 25177 dormant stage; assay type: toxicity, cell-based, THP-1; conditions: read-out: Selectivity Index; procedure, shortened: as §3
# Bacillus subtilis [11] = test: Growth inhibition of Bacillus subtilis at 30 ug/ml; assay type: functional; conditions: read-out: GI
# Staphylococcus aureus [12] = test: Growth inhibition of Staphylococcus aureus at 10 ug/ml; assay type: functional; conditions: read-out: GI
# Escherichia coli [13] = test: Growth inhibition of Escherichia coli at 10 ug/ml; assay type: functional; conditions: read-out: GI
# [14] = Antitubercular activity against Mycobacterium tuberculosis H37Ra ATCC 25177 active stage infected in human THP1 cells measured on day 8 by nitrate reductase assay; assay type: functional, THP-1; conditions: ATCC 25177, 192 h
# Pseudomonas aeruginosa [15] = test: Growth inhibition of Pseudomonas aeruginosa at 10 ug/ml; assay type: functional; conditions: read-out: GI
# [16] = Cytotoxicity against human MCF7 cells by MTT assay; assay type: toxicity, cell-based; conditions: for GI50: MCF7 cells; for GI90: mcf7
# Escherichia coli [17] = test: Growth inhibition of Escherichia coli at 30 ug/ml; assay type: functional; conditions: read-out: GI
# Bacillus subtilis [18] = test: Growth inhibition of Bacillus subtilis at 3 ug/ml; assay type: functional; conditions: read-out: GI; procedure, shortened: as §1
# Escherichia coli [19] = test: Antibacterial activity against Escherichia coli; assay type: functional
# Bacillus subtilis [20] = test: Antibacterial activity against Bacillus subtilis; assay type: functional
# Bacillus subtilis [21] = test: Growth inhibition of Bacillus subtilis at 10 ug/ml; assay type: functional; conditions: read-out: GI
# [22] = Selectivity index, ratio of GI50 for human HCT116 cells to MIC90 for Mycobacterium tuberculosis H37Ra ATCC 25177 active stage; assay type: toxicity, cell-based, HCT-116; conditions: read-out: Selectivity Index; procedure, shortened: as §4
# Staphylococcus aureus [23] = test: Antibacterial activity against Staphylococcus aureus; assay type: functional
# Pseudomonas aeruginosa [24] = test: Antibacterial activity against Pseudomonas aeruginosa; assay type: functional
# [25] = Selectivity index, ratio of GI50 for human HCT116 cells to MIC90 for Mycobacterium tuberculosis H37Ra ATCC 25177 dormant stage; assay type: toxicity, cell-based, HCT-116; conditions: read-out: Selectivity Index; procedure, shortened: as §3
# [26] = Antitubercular activity against Mycobacterium tuberculosis H37Ra ATCC 25177 dormant stage infected in human THP1 cells measured on day 12 by nitrate reductase assay; assay type: functional, THP-1; conditions: ATCC 25177, 288 h
# [27] = Cytotoxicity against human THP1 cells by MTT assay; assay type: toxicity, cell-based, THP-1; conditions: for GI50: THP1 cells; for GI90: thp-1
# Staphylococcus aureus [28] = test: Growth inhibition of Staphylococcus aureus at 30 ug/ml; assay type: functional; conditions: read-out: GI
# [29] = Antitubercular activity against Mycobacterium bovis BCG ATCC 35743 dormant stage measured on day 12 by nitrate reductase based two-fold dilution assay; assay type: functional, Mycobacterium bovis BCG str. ATCC 35743; conditions: Mycobacterium tuberculosis variant bovis BCG, ATCC 35743, 288 h
# Pseudomonas aeruginosa [30] = test: Growth inhibition of Pseudomonas aeruginosa at 3 ug/ml; assay type: functional; conditions: read-out: GI; procedure, shortened: as §1
# [31] = Selectivity index, ratio of GI50 for human MCF7 cells to MIC90 for Mycobacterium bovis BCG ATCC 35743 active stage; assay type: toxicity, cell-based; conditions: read-out: Selectivity Index; procedure, shortened: as §4
# [32] = Selectivity index, ratio of GI50 for human MCF7 cells to MIC90 for Mycobacterium tuberculosis H37Ra ATCC 25177 dormant stage; assay type: toxicity, cell-based; conditions: read-out: Selectivity Index; procedure, shortened: as §3
# [33] = Selectivity index, ratio of GI50 for human THP1 cells to MIC90 for Mycobacterium bovis BCG ATCC 35743 dormant stage; assay type: toxicity, cell-based, THP-1; conditions: read-out: Selectivity Index; procedure, shortened: as §3
# [34] = Selectivity index, ratio of GI50 for human MCF7 cells to MIC90 for Mycobacterium tuberculosis H37Ra ATCC 25177 active stage; assay type: toxicity, cell-based; conditions: read-out: Selectivity Index; procedure, shortened: as §4
# [35] = Selectivity index, ratio of GI50 for human THP1 cells to MIC90 for Mycobacterium bovis BCG ATCC 35743 active stage; assay type: toxicity, cell-based, THP-1; conditions: read-out: Selectivity Index; procedure, shortened: as §4
# [36] = Selectivity index, ratio of GI50 for human THP1 cells to MIC90 for Mycobacterium tuberculosis H37Ra ATCC 25177 active stage; assay type: toxicity, cell-based, THP-1; conditions: read-out: Selectivity Index; procedure, shortened: as §4
# [37] = Selectivity index, ratio of GI50 for human MCF7 cells to MIC90 for Mycobacterium bovis BCG ATCC 35743 dormant stage; assay type: toxicity, cell-based; conditions: read-out: Selectivity Index; procedure, shortened: as §3
smiles,measurement,setting,value
C/C(=N\Nc1nc(-c2ccc(Br)cc2)cs1)c1sc(-c2ccccc2)nc1C,IC50,[1],> 100 mg/L
same,MIC90,[1],> 100 mg/L
same,inhibition of growth at 3 µg/mL,Staphylococcus aureus [2],92.8%
same,IC50,[3],0.18 mg/L
same,MIC90,[3],> 100 mg/L
same,inhibition of growth at 30 µg/mL,Pseudomonas aeruginosa [4],98.4%
same,selectivity ratio,[5],1
same,inhibition of growth at 3 µg/mL,Escherichia coli [6],93%
same,IC50,[7],0.14 mg/L
same,MIC90,[7],57.7 mg/L
same,GI50,[8],55.6 mg/L
same,GI90,[8],> 100 mg/L
same,selectivity ratio,[9],1
same,selectivity ratio,[10],1
same,inhibition of growth at 30 µg/mL,Bacillus subtilis [11],96.5%
same,inhibition of growth at 10 µg/mL,Staphylococcus aureus [12],94.3%
same,inhibition of growth at 10 µg/mL,Escherichia coli [13],94.4%
same,MIC90,[14],> 100 mg/L
same,inhibition of growth at 10 µg/mL,Pseudomonas aeruginosa [15],95.8%
same,GI50,[16],26.3 mg/L
same,GI90,[16],> 100 mg/L
same,inhibition of growth at 30 µg/mL,Escherichia coli [17],96.7%
same,inhibition of growth at 3 µg/mL,Bacillus subtilis [18],92.3%
same,IC50,Escherichia coli [19],0.475 mg/L
same,MIC,Escherichia coli [19],1.14 mg/L
same,IC50,Bacillus subtilis [20],0.526 mg/L
same,MIC,Bacillus subtilis [20],1.95 mg/L
same,inhibition of growth at 10 µg/mL,Bacillus subtilis [21],93.8%
same,selectivity ratio,[22],1
same,IC50,Staphylococcus aureus [23],0.453 mg/L
same,MIC,Staphylococcus aureus [23],1.84 mg/L
same,IC50,Pseudomonas aeruginosa [24],0.416 mg/L
same,MIC,Pseudomonas aeruginosa [24],1.05 mg/L
same,selectivity ratio,[25],1
same,MIC90,[26],> 100 mg/L
same,GI50,[27],48.9 mg/L
same,GI90,[27],> 100 mg/L
same,inhibition of growth at 30 µg/mL,Staphylococcus aureus [28],96.8%
same,IC50,[29],> 100 mg/L
same,MIC90,[29],> 100 mg/L
same,inhibition of growth at 3 µg/mL,Pseudomonas aeruginosa [30],94.3%
CC1(C)S[C@@H]2[C@H](NC(=O)[C@H](N)c3ccccc3)C(=O)N2[C@H]1C(=O)O [AMPICILLIN],MIC,Escherichia coli [19],1.46 mg/L
same,MIC,Bacillus subtilis [20],10.3 mg/L
same,MIC,Staphylococcus aureus [23],1 mg/L
same,MIC,Pseudomonas aeruginosa [24],4.36 mg/L
C/C(=N\Nc1nc(-c2ccc(Cl)cc2)cs1)c1sc(C)nc1C,IC50,[1],1.95 mg/L
same,MIC90,[1],16.1 mg/L
same,inhibition of growth at 3 µg/mL,Staphylococcus aureus [2],50.9%
same,selectivity ratio,[31],6
same,IC50,[3],11.9 mg/L
same,MIC90,[3],> 100 mg/L
same,selectivity ratio,[32],1
same,selectivity ratio,[33],6
same,inhibition of growth at 30 µg/mL,Pseudomonas aeruginosa [4],66.9%
same,selectivity ratio,[5],6
same,inhibition of growth at 3 µg/mL,Escherichia coli [6],54%
same,IC50,[7],9.02 mg/L
same,MIC90,[7],> 100 mg/L
same,GI50,[8],> 100 mg/L
same,GI90,[8],> 100 mg/L
same,selectivity ratio,[9],6
same,selectivity ratio,[10],1
same,inhibition of growth at 30 µg/mL,Bacillus subtilis [11],63.8%
same,inhibition of growth at 10 µg/mL,Staphylococcus aureus [12],61.7%
same,selectivity ratio,[34],3
same,selectivity ratio,[35],6
same,selectivity ratio,[36],3
same,inhibition of growth at 10 µg/mL,Escherichia coli [13],63.9%
same,MIC90,[14],> 100 mg/L
same,inhibition of growth at 10 µg/mL,Pseudomonas aeruginosa [15],61.6%
same,GI50,[16],> 100 mg/L
same,GI90,[16],> 100 mg/L
same,inhibition of growth at 30 µg/mL,Escherichia coli [17],68.4%
same,inhibition of growth at 3 µg/mL,Bacillus subtilis [18],47.1%
same,inhibition of growth at 10 µg/mL,Bacillus subtilis [21],58.9%
same,selectivity ratio,[22],3
same,selectivity ratio,[25],1
same,MIC90,[26],> 100 mg/L
same,GI50,[27],> 100 mg/L
same,GI90,[27],> 100 mg/L
same,selectivity ratio,[37],6
same,inhibition of growth at 30 µg/mL,Staphylococcus aureus [28],66.3%
same,IC50,[29],3.06 mg/L
same,MIC90,[29],17 mg/L
same,inhibition of growth at 3 µg/mL,Pseudomonas aeruginosa [30],50.9%
